The record followed here is ChEMBL document CHEMBL4513216, “Probing the Open Global Health Chemical Diversity Library for Multistage-Active Starting Points for Next-Generation Antimalarials” (ACS Infect Dis, 2020).

Molecules are shown by their SMILES.

The nature of this series: Toxicity liver stage against HepG2, at 10uM. On the set-up: test concentration 10 uM, cell line HepG2-A16-CD81EGFP. Type of series: cell-based. As to conditions: human, HepG2-A16-CD81EGFP cells; read-out: INHIBITION
The gist of the method:
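Uninfected HepG2-A16-CD81EGFP cells, 3 × 10^3 per well, 1536-well, plated on prespotted compound at 10 μM final, parasite-free screening media added to match infected plates; puromycin 10 μM positive, DMSO 0.5% negative; run in parallel with 48 h PbLuc assay at 37 °C, 5% CO2; viability by CellTiter-Glo luminescence, normalized to controls.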
Take `Cc1ncc(CN(C)C(=O)Nc2cccc(N3CCOC3=O)c2)s1`: the cytotoxicity at 10 µM worked out at 5.31%.

As for `O=c1cc(CNCc2ccc3c(c2)OCO3)nc2ccc(Br)cn12`, the cytotoxicity at 10 µM is -2.62%.

In the case of `CCc1cc(=O)n(CCNC(=O)Nc2ccc(OC(F)(F)F)cc2)cn1`, the cytotoxicity at 10 µM was -0.898%.

Turning to `CC(C)(C)c1cc(=O)n2c(n1)SCC(C(=O)NCc1cccs1)C2` (stereo unspecified), the cytotoxicity at 10 µM stood at 12.9%.

With `O=C(c1ccccn1)N1CCN(c2cnnc(N3CCCC3)c2)CC1`, the cytotoxicity at 10 µM was determined as 4.74%.

For `CN(C)C(=O)NCc1nnc2n1CCN(Cc1cccs1)C2`, the cytotoxicity at 10 µM is -150%.

For `Cc1ccc(NC(=O)CN2CCOCC2)c(F)c1`, the cytotoxicity at 10 µM is 5.76%.

As for `CN1CCCC1CCNC(=O)c1ccccc1-n1cc(CN)cn1` (stereo unspecified), the cytotoxicity at 10 µM worked out at 3.44%.

Take `Cc1cc(C(=O)N2CCOCC2c2nc(C)c[nH]2)nc(O)n1` (stereo unspecified): the cytotoxicity at 10 µM worked out at 2.85%.

As to `COc1nc2cc(C)ccc2cc1CN(C)Cc1n[nH]c2c1CCCC2`, the cytotoxicity at 10 µM came to 4.03%.

Consider `CCN1CCCC(O)(c2nc(C)c(CCOc3ccccc3Cl)s2)CC1` (stereo unspecified), for which the cytotoxicity at 10 µM is -26.2%.

`O=C(Cn1cc(Cl)cn1)N1CCCC(c2ccn[nH]2)C1` (stereo unspecified): the cytotoxicity at 10 µM was -22.5%.

With `O=C(O)c1cccc(CN2CCC(c3ccnc4ccnn34)CC2)c1`, the cytotoxicity at 10 µM is -16.2%.

As to `CNc1cc(C2CCCN(S(=O)(=O)c3cn[nH]c3)C2)ccn1` (stereo unspecified), the cytotoxicity at 10 µM is -24%.

Turning to `CC(C)n1ccnc1CN1CCCC1c1cccc(-n2ccnc2)n1` (stereo unspecified), the cytotoxicity at 10 µM was -25.1%.

`CC(=O)N1CCC(Cc2cncc(-c3c(C)n[nH]c3C)n2)C1` (stereo unspecified): the cytotoxicity at 10 µM is -19.4%.

On to `COc1ccc(C2Nc3cc(Cl)ccc3C3=NCCN32)cc1O` (stereo unspecified), for which the cytotoxicity at 10 µM was -31.1%.

Turning to `O=C(Cc1ccsc1)N1CCCC(c2cc(C(F)F)n3ncnc3n2)C1` (stereo unspecified), the cytotoxicity at 10 µM is -20.7%.

For `COCCN1C(=O)CO[C@H]2CN(Cc3cccc(OC)c3F)C[C@@H]21`, the cytotoxicity at 10 µM is -0.0572%.

Consider `Cc1nc(NC2CCCC2)cc(C2CCN2C(=O)c2ccccn2)n1` (stereo unspecified), for which the cytotoxicity at 10 µM was -4.39%.

As for `CS(=O)(=O)c1snnc1C1CCN(Cc2ccc3nccnc3c2)CC1`, the cytotoxicity at 10 µM is -6.14%.

Consider `CN1CCc2nc(C3CCCN(C(=O)CC4CCCCC4)C3)ncc2C1` (stereo unspecified), for which the cytotoxicity at 10 µM is -8.36%.

Consider `CC(=O)Nc1nc(C2CCN(C(C)=O)CC2)cs1`, for which the cytotoxicity at 10 µM is 4.3%.

With `COCCN(Cc1ccco1)c1ncc(C#N)cc1Cl`, the cytotoxicity at 10 µM is -2.66%.

As for `CN1CCC(N(Cc2ccco2)S(=O)(=O)c2ccc(Cl)cc2)CC1`, the cytotoxicity at 10 µM is -1.1%.

As for `Cc1ccc(CN(c2cc(C)nc3nc(C(F)(F)F)nn23)C2CC2)cc1`, the cytotoxicity at 10 µM was -4.12%.

With `CC(C)Cc1cc(C(=O)N2CCCN(c3cccnn3)CC2)[nH]n1`, the cytotoxicity at 10 µM was -10.5%.

As for `O=C(c1sccc1-n1cnnn1)N1CCC2(CCCCC2)CC1`, the cytotoxicity at 10 µM stood at 9.09%.

`Cc1ccccc1C1(C(=O)N2CCOC(C)C2)CCOCC1` (stereo unspecified): the cytotoxicity at 10 µM is 5.33%.

`COc1ccc(C(=O)CCC(=O)NCc2ncc(C)s2)cc1F`: the cytotoxicity at 10 µM was -11.8%.

Turning to `COC(=O)C1CCN(C(=O)NCC(C)Cc2cccs2)CC1` (stereo unspecified), the cytotoxicity at 10 µM was -7.33%.

Turning to `Cc1nnc(CN2CCC(Oc3ccc(F)cc3)CC2)o1`, the cytotoxicity at 10 µM was -11.8%.

On to `Cc1csc(CNc2cccc(OCCN3CCCC3)c2)n1`, for which the cytotoxicity at 10 µM was -4.49%.

As for `CS(=O)(=O)NCCN1CCOC2(CCc3ccccc32)C1` (stereo unspecified), the cytotoxicity at 10 µM was -9.63%.

With `Cc1cc(N2CCC(NC(C)Cc3ccsc3)CC2)nc(C)n1` (stereo unspecified), the cytotoxicity at 10 µM is -7.73%.

Take `COc1ccccc1CN(C)c1nc2c(cnn2C)c(=O)[nH]1`: the cytotoxicity at 10 µM came out at 40.6%.

Regarding `Cc1cc(CCC(=O)N2CCOCC2)ccc1Br`, the cytotoxicity at 10 µM came to 12.5%.

Regarding `O=C(NCCCc1ccc(O)cc1)C1(O)Cc2ccccc2C1`, the cytotoxicity at 10 µM came out at 1.6%.

Take `Cc1cn2c(=O)c(-c3ccnc(N[C@@H](C)CO)n3)cnc2s1`: the cytotoxicity at 10 µM is -13.7%.

Turning to `Cc1[nH]c2ccccc2c1-c1ccnc(NC[C@H](O)CO)n1`, the cytotoxicity at 10 µM came out at 8.9%.

Turning to `CCOC(=O)CCCNc1nc(C(C)(C)C)nc2c1cnn2C`, the cytotoxicity at 10 µM was -0.627%.

Regarding `Cc1cccnc1CC(C)Nc1ncc(C)c(N(C)C)n1` (stereo unspecified), the cytotoxicity at 10 µM came to 12.1%.

Regarding `Cc1n[nH]c(C)c1-c1cc(-c2cc[nH]c2)nc(N)c1C#N`, the cytotoxicity at 10 µM turned out to be 2.41%.

Consider `CCC(C)N1CCC(Oc2ccc(C(=O)NCCN(C)C)cc2Cl)CC1` (stereo unspecified), for which the cytotoxicity at 10 µM was -2.09%.

Turning to `Cc1cc(C)n(C2CN(C(=O)CN3C(=O)CSc4ccccc43)C2)n1`, the cytotoxicity at 10 µM is -6.53%.

`CCn1nc(C)c(CN2CCC(c3ccc(C(=O)O)cc3)C2)c1C` (stereo unspecified): the cytotoxicity at 10 µM came to 4.22%.

Consider `CC(C)Cc1cc(CNc2nc(-c3cccnc3)nc3c2CNC3)no1`, for which the cytotoxicity at 10 µM amounted to 1.95%.

Turning to `Cc1ccccc1C(C(=O)NCCN1CCC(CO)CC1)N(C)C` (stereo unspecified), the cytotoxicity at 10 µM was -4.5%.

With `CCC[C@H]1CN(Cc2cncn2C)C[C@@H]1NC(=O)C1(COC)CCC1`, the cytotoxicity at 10 µM was -8.26%.

As for `CC(C)NS(=O)(=O)c1cc(C(=O)O)cc(-n2cc3c(n2)CCC3)c1`, the cytotoxicity at 10 µM came to 3.19%.

`Cc1cccc(C(=O)N2CC(=O)N(c3ccccc3Cl)CC2C)n1` (stereo unspecified): the cytotoxicity at 10 µM is -7.25%.

For `Cc1cccnc1CN1CCN(C(=O)c2cnn(C(C)C)c2)CC1`, the cytotoxicity at 10 µM amounted to 0.616%.

On to `CN(C)C(C(=O)N1CC(c2ccccn2)C1)c1ccc2c(c1)OCO2` (stereo unspecified), for which the cytotoxicity at 10 µM is 10.6%.

On to `CC(=O)Nn1c(C)cc(CN2CCC(c3ccncc3)CC2)c1C`, for which the cytotoxicity at 10 µM was 4.61%.

As for `CCn1ncnc1CN1CCC(CNC(=O)c2cccc(C)c2)C1` (stereo unspecified), the cytotoxicity at 10 µM was -2.59%.

In the case of `CN(C)C[C@@H]1CN(C(=O)CCC2CCCC2)C[C@@H]1CO`, the cytotoxicity at 10 µM is -2.94%.

Regarding `OCCNc1cc(N2CCC(n3cc(C4CCCC4)nn3)CC2)ncn1`, the cytotoxicity at 10 µM was -9.72%.

As for `O=C(c1cn(CC(=O)N2CCCCCC2)c2ccccc12)C1CC1`, the cytotoxicity at 10 µM was 13.6%.

With `Cc1ccc2oc(=O)n(CCC(=O)N3CCN(C)C(=O)C3)c2c1`, the cytotoxicity at 10 µM is -15.6%.

Turning to `CCn1ncc(C(=O)N2CCN(CC3CCCO3)CC2)c1C` (stereo unspecified), the cytotoxicity at 10 µM was -11.6%.

Regarding `COCCNc1nc2c(c(NCCc3cccs3)n1)CCNCC2`, the cytotoxicity at 10 µM was 3.96%.

Consider `CC(c1ccc(C(=O)NCCc2nc(N)cc(O)n2)o1)N1CCCCC1` (stereo unspecified), for which the cytotoxicity at 10 µM is -8.9%.

Regarding `O=C1NC[C@@]2(C(=O)O)CN(Cc3cccc(Oc4ccccc4)c3)C[C@@H]12`, the cytotoxicity at 10 µM was -5.65%.

With `COc1ccc(N(c2ccc(C)cc2)c2ccc(C(=O)O)s2)cc1`, the cytotoxicity at 10 µM is -3.75%.

As to `Cc1nc(C2CCCN2CC(=O)Nc2c(C)n[nH]c2C)no1` (stereo unspecified), the cytotoxicity at 10 µM stood at 1.65%.

Consider `Cc1nnc(CN(C)C2CCCN(Cc3noc(C4CC4)n3)C2)o1` (stereo unspecified), for which the cytotoxicity at 10 µM is -2.51%.

Regarding `Cn1ccnc1CN1CCCN(C(=O)c2ccc3ccccc3c2)CC1`, the cytotoxicity at 10 µM was -8.66%.

As to `CC(NC(=O)NCC1(c2ccc(Cl)cc2)CC1)c1nncn1C` (stereo unspecified), the cytotoxicity at 10 µM was -3.25%.

In the case of `COc1ccccc1C1(C(=O)NCCN2CCCCC2)CCOCC1`, the cytotoxicity at 10 µM was -10.3%.

Take `CCc1ccc(C(=O)O)cc1S(=O)(=O)Nc1ccc2c(c1)OCCO2`: the cytotoxicity at 10 µM was -4.07%.

With `Cc1cnn(CCNCc2csc(-c3ncccn3)n2)c1`, the cytotoxicity at 10 µM is -7.48%.

As to `Cc1noc(CN2CCCC(Cn3nc(C)nc3C)C2)n1` (stereo unspecified), the cytotoxicity at 10 µM is -5.04%.

Take `Cc1ccc(NC2CCN(C(=O)Cc3ccc(C)s3)CC2)nn1`: the cytotoxicity at 10 µM is -3.75%.

`Cc1nc(C)n(CC2CCCN2c2ncnc3ccsc23)n1` (stereo unspecified): the cytotoxicity at 10 µM amounted to 7.61%.

As to `OCCn1nccc1C1CCN(CCCOc2ccc(F)cc2)CC1`, the cytotoxicity at 10 µM was -4.3%.

For `CCOc1ncccc1NC(=O)N1CCc2ccccc2C1`, the cytotoxicity at 10 µM was -8.62%.

`CC(=O)N1CCC(CN2CCN(Cc3nccn3C)C(C)C2)CC1` (stereo unspecified): the cytotoxicity at 10 µM is -15.4%.

Take `Cc1ccc(-c2nnc(CN3CCc4cnc(C)nc4C3)o2)cc1`: the cytotoxicity at 10 µM was -6.95%.

Turning to `CCc1ccc(CCC(=O)N2CCOCC2c2ncon2)cc1` (stereo unspecified), the cytotoxicity at 10 µM was -3.78%.

For the compound `Cc1cccc(-c2ccc(C(=O)NCC3CCOC3)c(=O)[nH]2)c1` (stereo unspecified), the cytotoxicity at 10 µM is -9.66%.

With `Cc1nn(C)c(N(C)C)c1CNCCNS(C)(=O)=O`, the cytotoxicity at 10 µM is -5.05%.

`CCn1ccnc1CN1CCCN(C(=O)c2cccc(C#N)c2)CC1`: the cytotoxicity at 10 µM is -12.2%.

Regarding `COCC(c1cccc(C(F)(F)F)c1)N(C)C(=O)c1ccncc1` (stereo unspecified), the cytotoxicity at 10 µM was -14.6%.

As to `Cc1noc(C)c1CC(=O)OCC(=O)N1CCc2sccc2C1`, the cytotoxicity at 10 µM was -0.361%.

As to `CCc1cc(C)c(C(=O)N2CCCC2CC(=O)c2cnn(C)c2)o1` (stereo unspecified), the cytotoxicity at 10 µM amounted to 5.22%.

On to `O=C(CCc1cccs1)N1CCC(N2CCNC2=O)CC1`, for which the cytotoxicity at 10 µM came out at 5.37%.

As to `c1cnnc(N2CCCC(NCc3ccc(-n4cccn4)cc3)C2)c1` (stereo unspecified), the cytotoxicity at 10 µM came out at 0.241%.

Take `Cc1oc(-c2ccco2)nc1CC(=O)N1CCN(CC(C)(C)O)CC1`: the cytotoxicity at 10 µM turned out to be 0.626%.

For `O=C(c1cc[nH]n1)N1CCC(Nc2cccnn2)CC1`, the cytotoxicity at 10 µM was -0.529%.

Regarding `CN(C)CCN(C(=O)Cc1ccc2c(c1)OCCO2)C1CCN(C)CC1`, the cytotoxicity at 10 µM came to 2.16%.

As to `O[C@]1(c2ccccn2)CC[C@@H]2CN(Cc3cccc4ncccc34)C[C@@H]21`, the cytotoxicity at 10 µM was -2.09%.

As to `CC(=O)N1CC(=O)N(c2ccccc2)CC12CCN(CC1CC1)C2` (stereo unspecified), the cytotoxicity at 10 µM worked out at 4.45%.

For `Cn1nc(C2CCN(C(=O)Cc3ccsc3)CC2)c2cccnc21`, the cytotoxicity at 10 µM was -4.9%.

`CC(C)c1nn(C)c(Cl)c1CNCc1ccc2c(c1)OCO2`: the cytotoxicity at 10 µM is -1.77%.

For `Cc1ccc(CN2CCC(O)(Cn3ccc4ncccc43)CC2)o1`, the cytotoxicity at 10 µM was -31.2%.

Turning to `c1ccc(COC2C[C@@H]3CN(Cc4cncnc4)C[C@@H]3C2)cc1` (stereo partly specified), the cytotoxicity at 10 µM is -40%.
